High-throughput results from PubChem BioAssay.
HTR2A ag = mouse Htr2a agonists via beta-arrestin recruitment, primary screen, cell-based, luminescence; 5-hydroxytryptamine receptor 2A (Mus musculus), P35363; CHO-K1 mHTR2A beta-arrestin complementation; percent of 30 µM serotonin response; activation, % at 7.6 µM; 0.66% of 360,000 active;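 active means activation above a run cutoff, the mean activation of all tested compounds plus 3 SD, cut at about 14% in these data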;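 further: 0% = plate median of compound wells and 100% = 30 µM serotonin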
MC4R antagonist = MC4R antagonists of cAMP signaling, primary screen, cell-based, TR-FRET, antagonist arm of biased-ligand search. Melanocortin receptor 4 (Homo sapiens), P32245. 0.48% of 360,000 active. MC4R-expressing cells, MTII-stimulated cAMP, LANCE TR-FRET. inhibition, % at 6.5 µM;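 active means inhibition above its plate's cutoff, the mean of tested wells on that plate plus 3 SD, cut at about 29% in these data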;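 further: 0% = Melanotan II alone and 100% = Melanotan II plus saturating MCL0020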
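Material: U2OS-MC4R stable cell line | Reagent: Melanotan II challenge after compound preincubation | Doses: One concentration, 6.5 µM nominal | Incubation: 30-min compound preincubation, 1-h Melanotan II challenge, 1-h detection, room temperature | Signal: TR-FRET cAMP assay | Replicates: One well per compound, no replicates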
PREPL inhibitor = PREPL enzyme inhibitors, primary screen, biochemical, fluorescence polarization. 0.68% of 320,000 active. inhibition, % at 5.96 µM. recombinant PREPL, fluorescence polarization activity-based probe; in the data active means inhibition above about 43%;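 further: 0% = enzyme with DMSO and 100% = wells lacking enzyme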
Lipid droplet = inhibitors of hepatocyte lipid droplet formation, primary screen, imaging, high-throughput imaging, BODIPY stain. 0.4% of 240,000 active. AML12 mouse hepatocytes, oleate lipid droplets. inhibition, % at 6.5 µM;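 active means lipid droplet intensity inhibited by at least 50%, with more than 500 cells counted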
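Material – AML12 mouse liver cells · Also added – oleate loading, 100 µM · Compound dosing – 6.5 µM single-point dosing · Times – overnight treatment with compound plus oleate · Measured by – fluorescence imaging, 20x objective, two fields per well · Read-out – percent inhibition of filter-corrected integrated lipid droplet intensity per well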
MC4R barr agon = MC4R agonists recruiting beta-arrestin, primary screen, cell-based, luminescence, agonist arm of biased-ligand search; Melanocortin receptor 4 (Homo sapiens), P32245; U2OS MC4R beta-arrestin complementation; percent of melanotan II response, DMSO zero; activation, % at 8.9 µM; 0.98% of 360,000 active; AID 540308, 2011;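 active means activation above a per-plate cutoff, the mean activation of sample wells on that plate plus 3 SD, cut at about 8% in these data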
NTR1 ag = agonists of human NTR1, primary screen, imaging, U2OS cells, beta-arrestin-GFP, high content; Neurotensin receptor type 1 (Homo sapiens), P30989; NTR1-U2OS beta-arrestin-GFP spot imaging, agonist mode; activation, % at 20 µM; 0.17% of 330,000 active;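 active means activation at or above 40% of the spot to cytoplasm intensity ratio, with at least 20 cells analyzed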;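 further: 0% = DMSO without peptide and 100% = 100 nM NTR1 peptide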
Target sequence (P30989 whole entry, looked up): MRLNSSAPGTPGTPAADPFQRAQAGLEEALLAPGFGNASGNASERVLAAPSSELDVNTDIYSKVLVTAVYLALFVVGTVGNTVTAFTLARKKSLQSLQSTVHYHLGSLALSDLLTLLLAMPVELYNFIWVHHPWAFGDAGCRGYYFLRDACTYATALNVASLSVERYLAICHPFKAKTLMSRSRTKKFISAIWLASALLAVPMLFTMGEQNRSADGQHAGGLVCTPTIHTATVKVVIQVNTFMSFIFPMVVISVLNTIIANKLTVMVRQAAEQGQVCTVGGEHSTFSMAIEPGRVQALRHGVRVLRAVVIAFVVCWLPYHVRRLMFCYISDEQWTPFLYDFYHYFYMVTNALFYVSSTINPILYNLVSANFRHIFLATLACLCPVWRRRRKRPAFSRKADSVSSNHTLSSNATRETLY
OPRM1 ag = OPRM1 agonists via beta-arrestin recruitment, confirmation, counter-screen for mouse HTR2A agonist project, cell-based, luminescence, single concentration; shares compounds with HTR2A ag; U2OS OPRM1 beta-arrestin PathHunter; DMSO 0%, DAMGO 9.3 µM 100%; activation, % at 9.3 µM; 5.3% of 2,300 active;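 active means mean activation above the mean of DMSO-only wells plus 3 SD, cut at about 0.5% in these data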
m5-HT2A ag conf = mouse HTR2A agonists, beta-arrestin recruitment, confirmation, cell-based, luminescence, CHO-K1 PathHunter, triplicate; activation, % at 7.6 µM; 19% of 2,300 active; shares compounds with HTR2A ag; AID 624381, 2012; DMSO 0%, 30 µM serotonin 100%;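 active means mean activation across triplicates above the hit threshold derived in the original primary screen, cut at about 15% in these data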
Numbers without * were called inactive. This is a sample that favours compounds with a hit; in the whole collection about 2.7% have one here.

C=Cc1ccc(Cn2nc(-c3ccc(C)cc3)ccc2=O)cc1 was read as HTR2A ag 0, MC4R antagonist 4, PREPL inhibitor -32, Lipid droplet -41, MC4R barr agon 0 and NTR1 ag 4.
Screening CC(C(=O)c1ccccc1)[n+]1cccc(Br)c1 (stereo unspecified) returned HTR2A ag 1, MC4R antagonist 14, PREPL inhibitor 8, Lipid droplet -4, MC4R barr agon 0 and NTR1 ag 0.
`CS(=O)(=O)N(CC(=O)NC1CCCCC1)Cc1ccc(F)cc1` gave HTR2A ag 2, MC4R antagonist 19, PREPL inhibitor 0, Lipid droplet 16, MC4R barr agon -2 and NTR1 ag 0.
NC(=O)CC(NC(=O)Cc1cccc2ccccc12)c1ccc(N2CCC(N3CCCC3)CC2)c([N+](=O)[O-])c1 (stereo unspecified) was read as HTR2A ag -1, MC4R antagonist -5, PREPL inhibitor 7, Lipid droplet 5, MC4R barr agon 0 and NTR1 ag 0.
For COc1ccc(S(=O)(=O)NCC(c2ccc3c(c2)OCO3)N2CCN(c3ccccc3)CC2)cc1 (stereo unspecified) the results were HTR2A ag 18*, MC4R antagonist 9, PREPL inhibitor 6, MC4R barr agon -4, NTR1 ag 2, OPRM1 ag 0 and m5-HT2A ag conf 66*.
Cc1cc(NC(=O)COC(=O)C2CCN(C(=O)c3ccc(Cl)cc3)CC2)no1 was read as HTR2A ag 5, MC4R antagonist 17, PREPL inhibitor 20, Lipid droplet 2, MC4R barr agon 0 and NTR1 ag 0.
CCN(CC)CCNC(=O)c1ccc2c(c1NCCO)C(=O)c1ccccc1C2=O was read as HTR2A ag -7, MC4R antagonist -37, PREPL inhibitor 37, Lipid droplet 23, MC4R barr agon -2 and NTR1 ag 0.
`OC(c1cccc(Cl)c1)c1nc(/C=C/c2ccccc2)cs1` (stereo unspecified) gave HTR2A ag 15*, MC4R antagonist 1, MC4R barr agon 2, OPRM1 ag 0 and m5-HT2A ag conf -5.
`Cn1cc(-c2cnc3c(NC=O)cc(-c4cccc(C(F)(F)F)c4)cn23)cn1` gave HTR2A ag -4, MC4R antagonist -11 and MC4R barr agon 2.
C[N+](C)(CCOc1ccccc1)Cc1ccccc1 was read as HTR2A ag 35*, MC4R antagonist 9, MC4R barr agon -1, OPRM1 ag 1.6* and m5-HT2A ag conf 3.
For CN(C(=O)CSC1=NCCS1)c1ccccc1 the results were HTR2A ag 15*, MC4R antagonist 2, PREPL inhibitor -6, Lipid droplet 1, MC4R barr agon -2, NTR1 ag 2, OPRM1 ag 0.9* and m5-HT2A ag conf 0.
Screening O=C(CCC(=O)N1CCN(c2ccccc2F)CC1)c1ccc(Cl)s1 returned HTR2A ag 19*, MC4R antagonist -2, PREPL inhibitor -11, MC4R barr agon -2, NTR1 ag -2, OPRM1 ag 0 and m5-HT2A ag conf -5.
